Assay outcomes as filed in PubChem.
This is one part of a sample in which hits are shown more often than they occur.
E coli RNAP = inhibitors of Escherichia coli RNA polymerase; P0A8V2; E. coli RNA polymerase, fluorescence transcription assay; inhibition, %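 (tested at 10 µM)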; 62,000 tested, 0.2% active; AID 559; in the data active means inhibition above about 20%
AP ELISA ortho = alternative pathway complement inhibition, orthogonal assay. Human serum alternative complement pathway, LPS-coated ELISA, C3 deposition; tested in compound mixtures. inhibition, % at 5 µM. 62,000 tested, 0.08% active. AID 1235;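 active means inhibition above 30% in each of the two pooled mixtures holding the compound, so the lower value exceeds 30%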
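Test system: human serum alternative complement pathway, C3 deposition on LPS-coated wells; also added: Plate-bound LPS; doses: 5 µM per compound in ten-compound mixtures; schedule: 1 h at 37 °C; detection: Anti-C3 ELISA, OD 450 nm; evaluation: percent inhibition of C3 deposition onto LPS; repeats: two pool placements per compound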
tolC growth inh = blocks growth of E. coli BW25113 tolC mutant | OD615 | growth inhibition, % at 10 µM (by protocol) | 65,000 tested, 2.2% active;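 active means growth inhibition at or above a cutoff equal to the mean over every tested compound plus 3 SD, cut at about 60% in these data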;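 further: growth measured after 20 h incubation at 37 °C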
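Doses: one dose of 10 µM final / Material: E. coli BW25113 ΔtolC::kan, tolC deletion mutant strain / Buffer or medium: LB with kanamycin 50 µg/mL / Evaluation: percent growth inhibition / Detection: optical density read at 615 nm / Incubation: 37 °C, 20 h exposure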
MMP-13 inhibitor = inhibitors of human MMP13; MMP-13 fTHP FRET cleavage, Mca fluorescence; P45452; inhibition, % at 4 µM; 65,000 tested, 0.07% active;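 active means inhibition above the mean of compound-free control plate wells plus 3 SD, cut at about 14% in these data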
HePTP inhibitor = blocks human HePTP tyrosine phosphatase; inhibition, % at 20 µM; 110,000 tested, 0.64% active; recombinant HePTP phosphatase activity, OD absorbance; AID 521; P35236; in the data active means inhibition above about 50%
Target sequence (P35236 whole entry, looked up): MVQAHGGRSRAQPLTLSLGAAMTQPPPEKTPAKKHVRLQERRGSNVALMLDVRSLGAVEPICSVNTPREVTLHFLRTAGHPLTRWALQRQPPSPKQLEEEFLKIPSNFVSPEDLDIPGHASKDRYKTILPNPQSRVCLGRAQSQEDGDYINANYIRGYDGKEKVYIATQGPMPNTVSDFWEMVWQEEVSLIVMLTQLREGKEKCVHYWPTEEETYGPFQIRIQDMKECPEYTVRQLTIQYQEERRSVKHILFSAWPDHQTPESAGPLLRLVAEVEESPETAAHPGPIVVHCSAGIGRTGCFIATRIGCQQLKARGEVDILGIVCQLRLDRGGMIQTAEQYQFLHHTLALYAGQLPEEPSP
Ecoli WT expand = E. coli BW25113 growth inhibition, expanded screen | OD600 absorbance | 98,000 tested, 0.15% active | growth inhibition, % at 100 µM;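 active means growth inhibition above about 50% at one test dose, limit read from the data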;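 further: growth measured after 20 h incubation at 37 °C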
Hits are given with their value; - = inactive; . = not tested or not shown.

SMILES	E coli RNAP	AP ELISA ortho	tolC growth inh	MMP-13 inhibitor	HePTP inhibitor	Ecoli WT expand
CC(C)(C)NC(=O)C(c1ccco1)N(C(=O)Cn1nnc(-c2ccc(F)cc2)n1)c1ccccc1F (stereo unspecified)	-	-	71	-	-	-
O=[N+]([O-])c1cccc2c1NC(c1ccc(F)cc1)C1CC=CC21 (stereo unspecified)	.	.	.	.	-	.
O=C(COc1ccc(Cl)cc1)N1CCN(C(=O)c2cccnc2)CC1	.	.	.	.	-	.
O=C1NN(c2ccccc2)C(=O)/C1=C/c1ccc([N+](=O)[O-])o1	.	.	.	.	103	.
CCOC(=O)CSC1=C(C#N)C(c2ccco2)C(C(=O)Nc2cccc(C(F)(F)F)c2)=C(C)N1 (stereo unspecified)	-	-	61	-	-	-
Cc1ccc(-c2nnc3sc(-c4ccncc4)nn23)cc1	-	-	-	-	-	-
Nc1c(Cc2ccccc2)ccc2c1C(=O)c1ccccc1C2=O	.	.	.	.	-	.
CCc1ccc(NC(=O)CSC2=C(C#N)C(c3ccco3)C3=C(CCCC3=O)N2)cc1 (stereo unspecified)	-	.	-	-	-	-
O=C1C=CC(=O)C(/C(=C/NCc2ccccc2)[N+](=O)[O-])=C1	.	.	.	.	104	.
O=C1C(=O)N(c2ccccc2)C(c2ccccc2)/C1=C(\O)c1ccc(Br)cc1 (stereo unspecified)	.	.	.	.	-	.
CC(NC(=O)c1ccccc1Cl)c1ccccc1 (stereo unspecified)	.	.	.	.	98	.
Cc1cccc(NC(=O)C2CN(S(=O)(=O)c3ccccc3)CCN2S(=O)(=O)c2ccccc2)c1 (stereo unspecified)	.	.	.	.	-	.
O=[N+]([O-])c1ccc(C=Nc2ccc(Cl)cc2)o1	.	.	.	.	-	.
CCCn1nnnc1NC(=O)CSc1ccc(Cl)cc1	-	-	75	-	-	-
Cc1cccc(NC(=O)c2cc(N3CCOCC3)nc3ccccc23)c1	21	.	-	-	-	-
O=C(CCOc1ccccc1)Nc1cccc([N+](=O)[O-])c1	.	.	.	.	92	.
CCOC(=O)N/N=C\c1ccc([N+](=O)[O-])o1	.	.	.	.	.	100.0
O=C(Nc1ccc(NC(=O)c2ccc(Cl)cc2Cl)cc1)c1ccccc1	.	.	.	.	-	.
CCOc1ccc(N(Cc2ccc(C(=O)N3CCCC3)cc2)S(=O)(=O)c2ccc(C)cc2)cc1	.	.	.	.	-	.
CCN(CC)c1ccc(-c2nn3c(-c4n[nH]c5c4CCC5)nnc3s2)cc1	-	-	74.5	-	-	-
O=[N+]([O-])c1ccc2nc(Sc3nnc(-c4ccccc4)n3-c3ccccc3)sc2c1	.	.	.	.	-	.
CCCn1c(=O)c(C(=O)Nc2nnc(C)s2)c(O)c2ccccc21	-	-	80	-	-	.
N=c1c2c(n(Cc3ccc(Cl)c(Cl)c3)c3c1CCC3)CCCC2	-	-	100	-	-	-
Cc1cccc(OCCCCc2c(C)n[nH]c2C)c1	-	-	100	-	-	-
Cc1cc(NS(=O)(=O)c2ccccc2)c(C)c(Cl)c1O	20.6	-	-	-	-	-
SMILES	E coli RNAP	AP ELISA ortho	tolC growth inh	MMP-13 inhibitor	HePTP inhibitor	Ecoli WT expand
Cc1cc(Nc2ccccc2)nc(-c2ccccc2O)n1	-	-	100	-	-	-
CNc1nc(Nc2ccc(C(C)=O)cc2)nc(OC(C(F)(F)F)C(F)(F)F)n1	-	-	67	.	-	-
CCOC(=O)C1CCN(Cc2cn[nH]c2-c2ccccc2)CC1	-	-	-	-	-	-
Clc1ccc(CN2C3=NCCN3c3ccccc32)cc1Cl	-	-	-	-	-	-
Cc1cc(Nc2ccc(F)cc2)n2nc(C)nc2n1	22	-	-	-	-	-
O=C(O)c1ccc(Cl)c(-c2ccc(/C=N\Nc3ccc([N+](=O)[O-])cn3)o2)c1	.	.	.	.	53.8	.
CCc1ccccc1NS(=O)(=O)c1ccc2[nH]cc(C(=O)NCc3ccco3)c(=O)c2c1	-	-	100.0	-	-	-
N/C(=N\c1nc2ccccc2o1)NC(=O)/C=C/c1ccco1	.	.	.	.	-	.
Cn1c(/C=C/c2ccc([N+](=O)[O-])cc2)nc2ccccc2c1=O	.	.	.	.	-	.
O=C1NC(=S)S/C1=C/c1ccc(OCc2ccc(F)cc2)c(Br)c1	.	.	.	.	-	.
COC(=O)c1ccccc1NC(=O)N1c2ccccc2CC1C (stereo unspecified)	-	-	95	-	-	-
COc1ccc(-c2noc(CCCc3ccccc3)n2)cc1OC	-	-	62	-	-	-
CC(=O)NC1=NC(=O)/C(=C\c2ccc(-c3ccc([N+](=O)[O-])cc3C)o2)S1	.	.	.	.	-	.
N#CC(c1nc2ccccc2nc1N1CCCCC1)S(=O)(=O)c1ccc(Cl)cc1 (stereo unspecified)	-	-	89	-	-	.
Cc1ccc(C)n1-c1ccc(CC(=O)O)cc1	.	.	.	.	102	.
Cc1cc(N2CCCCCC2)nc(-c2ccccc2O)n1	.	-	81	-	-	-
O=C(CSc1ncn[nH]1)N1c2ccccc2Sc2ccc(Cl)cc21	.	.	.	.	-	.
Cc1ccc(S(N)(=O)=O)cc1NC(=O)COc1ccccc1	.	.	.	.	-	.
O=C(O)C1Nc2c(cccc2[N+](=O)[O-])C2C=CCC12 (stereo unspecified)	.	.	.	.	104	.
CCCOC(=O)c1ccc(NC(=O)c2cccc([N+](=O)[O-])c2C)cc1	.	.	.	.	-	.
CCOC(=O)c1ccc(NC(=S)NC(NC(=O)Cc2ccccc2)C(Cl)(Cl)Cl)cc1 (stereo unspecified)	.	.	.	.	104	.
CCOC(=O)c1sc(NC(=O)c2c(C)nn(Cc3ccccc3)c2C)cc1C	-	-	71	-	-	-
COC(=O)c1sccc1NC(=O)c1cc2c(s1)CCCC2	-	-	61	-	-	-
COc1cc(Cl)ccc1NC(=O)c1c(O)c2ccccc2n(CC(C)C)c1=O	.	.	.	.	-	.
CNc1nc(Nc2nc(C)cc(C)n2)nc(OCC(F)(F)F)n1	.	.	.	.	-	.
SMILES	E coli RNAP	AP ELISA ortho	tolC growth inh	MMP-13 inhibitor	HePTP inhibitor	Ecoli WT expand
O=C(O)c1cccc2c1NC(c1cccc3ccccc13)C1CC=CC21 (stereo unspecified)	.	.	.	.	102	.
CCOC(=O)/C(=C\c1cccc(Br)c1)NC(=O)c1ccccc1	.	.	.	.	-	.
Cc1cc(=O)[nH]c(SCC(=O)C23CC4CC(CC(C4)C2)C3)c1C#N	-	-	70	-	-	-
O=C1NC(=O)N(c2ccccc2)C(=O)/C1=C\c1ccc(Br)o1	.	.	.	.	69	.
COc1ccc(-c2noc(Cc3ccc(Cl)cc3)n2)cc1OC	-	-	63	.	-	-
O=C(Nc1cnn(Cc2ccc(Cl)cc2Cl)c1)c1noc2c1CCCC2	-	-	71	-	-	-
O=C(Nc1cccnc1)C1(c2ccccc2)CCCC1	-	-	-	-	-	-
O=c1c2c(nc3cc(-c4ccco4)[nH]n13)CCS2	.	.	.	.	99.7	.
CCc1cc(C(=O)N=Nc2c(O)[nH]c3ccccc23)c2ccccc2n1	.	.	.	.	-	.
CCOC(=O)c1c(-c2cccs2)csc1NC(=O)c1ccc(N2C(=O)CCC2=O)cc1	.	.	.	.	-	.
Cc1ccc(C(=O)/C=C/c2ccccc2)o1	.	.	.	.	.	-
COc1cc(NC(=O)c2ccc3c(c2)C(=O)N(c2ccccc2OC)C3=O)c(C(=O)O)cc1OC	.	.	.	.	-	.
O=[N+]([O-])c1ccc2nc(SCc3nc4ccccc4[nH]3)sc2c1	.	.	.	.	-	.
Cc1ccc(N2C(=O)C3C4CC(=O)C(c5ccccc54)C3C2=O)cc1 (stereo unspecified)	.	.	.	.	-	-
CCn1c(C(=O)OC)cc2c1ccn2-c1ccc(F)cc1	-	-	96	-	-	-
